These results are taken from ChEMBL document CHEMBL1124689, “Thienylpyrazoloquinolines with high affinity to benzodiazepine receptors: continuous shift from inverse agonist to agonist properties depending on the size of the alkyl substituent” (J Med Chem, 1989).

What is called ED50 is the dose at which the effect has come halfway, by size or by number of responders. As a reminder, the Ki is the equilibrium dissociation constant of an inhibitor or competing ligand from its target. For orientation: inhibition in vivo means how much of the control response was suppressed. Low values mean little suppression, high ones strong suppression.

The source made the active and inactive calls. The rule behind the calls is not given here.

The species entered for experiment [1] is Mus musculus. Put plainly: Agonist activity was evaluated by inhibition of the PTZ-induced convulsions at a PTZ dose of 125 mg/ kg. In kind it is functional. The note with it: PTZ 125 mg/kg. Summed up: (§1)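 Male mice, groups of 8–16; test compound given iv, then immediately PTZ 125 mg/kg sc (convulsive dose). Endpoint: prevention of tonic convulsions and death over 2 h; dose protecting 50% computed by probit method with 95% confidence limits; partial activity given as percentage of animals affected at a stated dose.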

Experiment [2] deals with GABA-A receptor; anion channel. Nature of the experiment: Displacing potential to [3H]diazepam binding to benzodiazepine receptor in Wistar rat cerebral cortex. In kind it is tissue-based.
Experiment [3] concerns Mus musculus. Nature of the experiment: Inverse agonist activity was evaluated by potentiation of the pentylenetetrazole (PTZ) (75 mg/kg) induced convulsions; inactive to 10. The class given is functional, organism-based. Put shortly:
(§2)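 Male mice, groups of 8–16, given test compound iv and immediately challenged with subconvulsive PTZ (75 or 90 mg/kg sc). Tonic convulsions and death recorded over 2 h; dose producing effect in 50% derived by probit method with 95% confidence limits, or percentage of animals affected at a single dose.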

Experiment [4] has as its system Mus musculus. Put plainly: Inverse agonist activity was evaluated by potentiation of the pentylenetetrazole (PTZ) (90 mg/kg) induced convulsions. The class given is functional. Put shortly: as §2
Experiment [5] relates to Mus musculus. Put plainly: Inverse agonist activity was evaluated by potentiation of the pentylenetetrazole (PTZ) (75 mg/kg) induced convulsions. In kind it is functional. Put shortly: as §2
Experiment [6] deals with Mus musculus. Put plainly: Inhibition of tonic convulsions and death in mice after administration of 2.5 mg/kg of compound intravenously. The note with it: route intravenous. In kind it is functional. Summed up:
(§3)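 Proconvulsant (inverse agonist) assay in groups of 8–16 male mice. Each mouse received the compound iv and was immediately challenged with a sub-convulsive dose of pentylenetetrazole sc, either 75 or 90 mg/kg. Animals were watched for 2 h for tonic convulsions and death. The value is the percentage of animals affected at the stated dose.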

Experiment [7] deals with Mus musculus. Put plainly: Inhibition to produce tonic convulsions and death in mice after administration of 10 mg/kg intravenously. The class given is functional. The note with it: route intravenous. Summed up: as §3
The subject of experiment [8] is Mus musculus. Put plainly: Inverse agonist activity was evaluated by potentiation of the pentylenetetrazole (PTZ) (90 mg/kg) induced convulsions; inactive to 10. In kind it is functional, organism-based. Put shortly:
as §2

The species entered for experiment [9] is Mus musculus. Nature of the experiment: Agonist activity was evaluated by inhibition of the PTZ-induced convulsions at a PTZ dose of 125 mg/ kg; inactive to 10. In kind it is functional, organism-based. Also noted: dose 125 mg/ kg. Summed up:
as §1

In turn, `Cc1ccc2c(c1)ncc1c(=O)n(-c3ccc(C)s3)[nH]c12` came in with an ED50 in the experiment filed under Mus musculus [1] of 0.16 mg/kg. The same molecule yielded a Ki in experiment [2] of 0.32 nM.

Turning to `Cc1csc(-n2[nH]c3c(cnc4cc(C)ccc43)c2=O)c1`, the ED50 result with Mus musculus [3] is “inactive”. For the same molecule, in the experiment on Mus musculus [4], the ED50 stood at 5.15 mg/kg. The molecule further yielded a Ki in experiment [2] of 0.48 nM.

`CCCc1csc(-n2[nH]c3c(cnc4cc(C)ccc43)c2=O)c1` showed an ED50 in the experiment filed under Mus musculus [1] of 3.54 mg/kg. For the same molecule, in experiment [2], the affinity corresponds to a Ki of 1.01 nM.

Molecule `CCc1ccc(-n2[nH]c3c(cnc4cc(C)ccc43)c2=O)s1` had an ED50 in the experiment listed under Mus musculus [1] of 0.32 mg/kg. The Ki in [2] worked out at 1.02 nM.

`Cc1ccc2c(c1)ncc1c(=O)n(-c3csc(C)c3)[nH]c12`: the results for the ED50 in the experiment on Mus musculus [4] and in the experiment on Mus musculus [5] were 0.13 mg/kg and 0.47 mg/kg, respectively. The same molecule returned a Ki in experiment [2] of 0.32 nM.

As to `O=C1C2C=Nc3ccccc3C2=NN1c1ccc(Cl)cc1` (centres undefined) [CGS-9896], in the experiment listed under Mus musculus [1], it took a dose of 0.07 mg/kg to reach the 50% effect level (ED50).

As to `CCOC(=O)c1cc2c(cn1)[nH]c1ccccc12`, the median effective dose (ED50) in the experiment with Mus musculus [4] was 0.46 mg/kg; with Mus musculus [5], 1 mg/kg.

On to `Cc1ccc2c(c1)ncc1c(=O)n(-c3ccsc3)[nH]c12`, for which the results for the ED50 with Mus musculus [4] and in the experiment with Mus musculus [5] were 0.14 mg/kg and 0.43 mg/kg, respectively. The molecule also showed a Ki in experiment [2] of 0.73 nM.

Regarding `CN1C(=O)CN=C(c2ccccc2)c2cc(Cl)ccc21` [DIAZEPAM], it took a dose of 0.15 mg/kg to reach the 50% effect level in the experiment listed under Mus musculus [1] (ED50).

For the molecule `Cc1ccc2c(c1)ncc1c(=O)n(-c3cccs3)[nH]c12`, the ED50 in the experiment with Mus musculus [4] turned out to be 0.57 mg/kg. The molecule also displayed an inhibition in vivo at 2.5 mg/kg with Mus musculus [6] of 62.5%. Besides, in experiment [2], the Ki was 0.41 nM.

For `CCc1cc(-n2[nH]c3c(cnc4cc(C)ccc43)c2=O)cs1`, in the experiment on Mus musculus [3], the ED50 result is “inactive”. Moreover, in experiment [2], the Ki was 0.41 nM. In the experiment with Mus musculus [7], this molecule yielded an inhibition in vivo at 10 mg/kg of 50%.

As for `CCc1csc(-n2[nH]c3c(cnc4cc(C)ccc43)c2=O)c1`, the ED50 in the experiment filed under Mus musculus [1] was determined as 5.15 mg/kg. The same molecule gave a Ki in experiment [2] of 0.6 nM.

`CCCCc1ccc(-n2[nH]c3c(cnc4cc(C)ccc43)c2=O)s1` yielded an ED50 in the experiment filed under Mus musculus [1] of 0.22 mg/kg. In addition, the affinity in [2] corresponds to a Ki of 1.48 nM.

Turning to `CCCc1cc(-n2[nH]c3c(cnc4cc(C)ccc43)c2=O)cs1`, the ED50 result in the experiment with Mus musculus [8] and in the experiment listed under Mus musculus [9] was “inactive” in each case. This molecule also gave a Ki in experiment [2] of 1.04 nM.

In the case of `O=C1C2C=Nc3ccccc3C2=NN1c1ccccc1` (centres undefined) [CGS-8216], in the experiment on Mus musculus [3], the ED50 entry was “inactive”. Besides, the ED50 in the experiment with Mus musculus [4] came out at 0.2 mg/kg.
